Test results from article PMC11796557 (RSC Advances, 2025).

Tests used:
Format in all cases: cell-based
PC3 (prostate carcinoma) = assay: MTT anticancer activity; conditions: Homo sapiens, 48 h, read-out: IC50 PC3
Summary of the method: (§1)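 Cells kept in DMEM with 10% FBS, 1% penicillin–streptomycin and 1% L-glutamine at 37 °C, 5% CO₂. They were seeded at 10 000 per well and attached for 24 h, then exposed to varying concentrations (from a 10 mM DMSO stock) for 48 h. MTT (5 mg mL⁻¹) was added for 4 h, formazan dissolved in DMSO, and A570 read. IC50 was calculated. DMSO served as vehicle control and cisplatin or doxorubicin as positive control. Values are mean ± SD of three independent experiments (n = 9).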

normal fibroblasts = assay: MTT cytotoxicity assay, normal fibroblasts; conditions: Fibroblast, 48 h, read-out: IC50 Fibroblasts
Summary of the method: as §1

HCT116 (colon carcinoma) = assay: MTT anticancer activity; conditions: Homo sapiens, HCT-116, 48 h, read-out: IC50 HCT116
Summary of the method: as §1

MCF-7 (breast carcinoma) = assay: MTT anticancer activity; conditions: Homo sapiens, MCF7, 48 h, read-out: IC50 MCF-7
Summary of the method: as §1

A549 (lung carcinoma) = assay: MTT anticancer activity; conditions: Homo sapiens, A549, 48 h, read-out: IC50 A549
Summary of the method: as §1

SMILES | IC50 (PC3 (prostate carcinoma)) [µM] | IC50 (HCT116 (colon carcinoma)) [µM] | IC50 (MCF-7 (breast carcinoma)) [µM] | IC50 (A549 (lung carcinoma)) [µM] | IC50 (normal fibroblasts) [µM]
CC1(C)CC(=O)c2c(O)cc(=O)n(-c3ccccc3)c2C1 [Compound 3f, 4-Hydroxy-7,7-dimethyl-1-phenyl-7,8-dihydroquinoline-2,5(1H,6H)-dione] | 95.5 | 118 | 70.6 | 127 | > 500
CC1(C)CC(=O)c2c(O)cc(=O)n(Cc3ccccc3)c2C1 [Compound 3g, 1-Benzyl-4-hydroxy-7,7-dimethyl-7,8-dihydroquinoline-2,5(1H,6H)-dione] | 29.1 | 18.4 | 26.9 | 32.4 | > 500
CC1(C)CC(=O)c2c(O)cc(=O)n(-c3ccc(F)cc3)c2C1 [Compound 3h, 1-(4-Fluorophenyl)-4-hydroxy-7,7-dimethyl-7,8-dihydroquinoline-2,5(1H,6H)-dione] | 29.3 | 28.9 | 32.4 | 87.9 | > 500
COc1ccc(-n2c3c(c(O)cc2=O)C(=O)CC(C)(C)C3)cc1 [Compound 3i, 4-Hydroxy-1-(4-methoxyphenyl)-7,7-dimethyl-7,8-dihydroquinoline-2,5(1H,6H)-dione] | 34.1 | 33.4 | 50.1 | 73 | > 500
COc1cccc2c1C(=O)c1c(O)c3c(c(O)c1C2=O)C[C@@](O)(C(=O)CO)C[C@@H]3O[C@H]1C[C@H](N)[C@H](O)[C@H](C)O1 [Doxorubicin, reference compound] | – | 5.8 | 2.3 | – | –

Further lines, with some results ahead:

IC50 (PC3 (prostate carcinoma)) [µM] | IC50 (HCT116 (colon carcinoma)) [µM] | IC50 (MCF-7 (breast carcinoma)) [µM] | IC50 (A549 (lung carcinoma)) [µM] | SMILES | IC50 (normal fibroblasts) [µM]
151 | 148 | 189 | 189 | O=C1CCCc2c1c(O)cc(=O)n2-c1ccccc1 [Compound 3a, 4-Hydroxy-1-phenyl-7,8-dihydroquinoline-2,5(1H,6H)-dione] | > 500
239 | 162 | 213 | 159 | Cc1ccc(-n2c3c(c(O)cc2=O)C(=O)CCC3)cc1 [Compound 3b, 4-Hydroxy-1-(p-tolyl)-7,8-dihydroquinoline-2,5(1H,6H)-dione] | > 500
251 | 139 | 261 | 257 | O=C1CCCc2c1c(O)cc(=O)n2-c1ccc(Cl)cc1 [Compound 3c, 1-(4-Chlorophenyl)-4-hydroxy-7,8-dihydroquinoline-2,5(1H,6H)-dione] | > 500
65.9 | 46.5 | 34.2 | 98.5 | O=C1CCCc2c1c(O)cc(=O)n2-c1ccc(F)cc1 [Compound 3d, 1-(4-Fluorophenyl)-4-hydroxy-7,8-dihydroquinoline-2,5(1H,6H)-dione] | > 500
45 | 29.5 | 62.6 | 67 | COc1ccccc1-n1c2c(c(O)cc1=O)C(=O)CCC2 [Compound 3e, 4-Hydroxy-1-(2-methoxyphenyl)-7,8-dihydroquinoline-2,5(1H,6H)-dione] | > 500
43.6 | 38.2 | 81.4 | 78.8 | COc1ccccc1-n1c2c(c(O)cc1=O)C(=O)CC(C)(C)C2 [Compound 3j, 4-Hydroxy-1-(2-methoxyphenyl)-7,7-dimethyl-7,8-dihydroquinoline-2,5(1H,6H)-dione] | > 500
